From ChEMBL document CHEMBL4038336 (J Med Chem, 2017) come the findings set out here.

A short description of data set [1]: Total drug uptake in swine brain at 1.6 mg/kg, iv infusion via saphenous vein after 60 mins by LC-MS/MS analysis. It is filed as ADME, organism-based, Sus scrofa. As to conditions: pig, in vivo, 1 h. Put shortly: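 Anaesthetised swine, n = 2/dose. Infusion iv via saphenous vein over 1 h at 1.6 mg/kg or molar equivalent, in saline with 5% ethanol and 5% Tween 80. Animals were euthanised 60 min post-infusion and frontal cortex sampled. Extraction used methanol with glutamate-d5, then dabsyl chloride derivatisation (pH 9.0, 60 °C, 15 min) and LC–QTOF-MS.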

Data set [2] in a line: Ratio of unbound drug level in swine brain to plasma at 1.6 mg/kg, iv infusion via saphenous vein after 60 mins by LC-MS/MS analysis. It is filed as ADME, organism-based, Sus scrofa. As to conditions: pig. The method in brief: (§1)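 Free DON was derived from total swine brain and plasma levels at 60 min after 1.6 mg/kg-equivalent iv infusion. Unbound fraction came from ultrafiltration: DON 10 µM spiked into swine plasma or brain homogenate, 30 min at 37 °C, centrifuged through a 30 kDa cut-off filter at 37 °C for 45 min. fu = Cu/Ct × 100 by LC-MS/MS.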

Data set [3] in a line: Half life in swine brain at 10 uM after 30 to 60 mins by LC-MS/MS analysis. In kind it is ADME, tissue-based, Sus scrofa. Conditions: pig. Put shortly:
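Prodrugs at 10 µM spiked into swine brain homogenate (1% w/v) and incubated at 37 °C with orbital shaking. Triplicate aliquots were taken at 0, 30 and 60 min and quenched with ice-cold acetonitrile containing losartan IS. Prodrug was measured by LC-MS/MS as the analyte/IS peak-area ratio. t1/2 = 0.693/Kel, with Kel the slope of ln % remaining versus time.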

Data set [4] can be described thus: Fraction unbound in swine brain at 1.6 mg/kg, iv infusion via saphenous vein after 60 min post-infusion by LC-MS/MS analysis. In kind it is ADME, organism-based, Sus scrofa. As to conditions: pig, in vivo, 1 h.
Data set [5] can be described thus: Ratio of total drug level in swine cerebrospinal fluid to plasma at 1.6 mg/kg, iv infusion via saphenous vein after 60 mins by LC-MS/MS analysis. In kind it is ADME, organism-based, Sus scrofa, CSF/Plasma. As to conditions: pig. The method in brief:
(§2)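 Swine received DON 1.6 mg/kg or molar-equivalent prodrug by 1 h iv saphenous infusion in saline/5% ethanol/5% Tween 80 (n = 1/dose). Plasma was sampled via jugular catheter. CSF was taken from the cisterna magna at 60 min postdose. DON was methanol-extracted, dabsyl-derivatized and quantified by LC-MS/MS.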

A short description of data set [6]: Unbound drug level in swine brain at 1.6 mg/kg, iv infusion via saphenous vein after 60 mins by LC-MS/MS analysis. Conditions: pig, in vivo, 1 h. It is filed as ADME, organism-based, Sus scrofa. The method in brief:
(§3)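 Swine, n = 2/dose. Dosing was iv infusion over 1 h (1.6 mg/kg or molar equivalent), with brain and plasma taken 60 min post-infusion and totals measured by LC–MS/MS after dabsyl derivatisation. Free levels were calculated from the totals using ultrafiltration-derived bound fractions for brain and plasma (10 µM, 37 °C, 30 min).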

A short description of data set [7]: Ratio of total drug level in swine cerebrospinal fluid to unbound drug level in swine brain at 1.6 mg/kg, iv infusion via saphenous vein after 60 mins by LC-MS/MS analysis. As to conditions: pig, in vivo, 1 h. It is filed as ADME, organism-based, Sus scrofa. Put shortly:
as §1

Data set [8] in a line: Total drug uptake in swine cerebrospinal fluid at 1.6 mg/kg, iv infusion via saphenous vein after 60 mins by LC-MS/MS analysis. In kind it is ADME, organism-based, Sus scrofa. As to conditions: pig, read-out: Drug uptake. Put shortly:
as §2

The nature of data set [9]: Ratio of total drug level in swine brain to plasma at 1.6 mg/kg, iv infusion via saphenous vein after 60 mins by LC-MS/MS analysis. In kind it is ADME, organism-based, Sus scrofa. Conditions: pig, read-out: BPR. Put shortly: (§4)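 Terminal swine study using the same 1 h iv dosing, 1.6 mg/kg DON or molar equivalent (n = 2/dose). Animals were euthanized with pentobarbital/phenytoin at 60 min postinfusion. Plasma and full-thickness frontal cortex were collected. DON was quantified by LC-MS/MS after methanol extraction with glutamate-d5 IS and dabsyl chloride derivatization. Values are mean ± SEM.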

Data set [10] relates to Plasma. The data set can be described thus: Unbound plasma concentration in swine at 1.6 mg/kg, iv infusion via saphenous vein after 60 mins by LC-MS/MS analysis. It is filed as ADME, organism-based, Sus scrofa. Conditions: pig, in vivo, 1 h. The method in brief:
as §3

A short description of data set [11]: AUC (0 to t) in swine at 1.6 mg/kg, iv infusion via saphenous vein after 5 to 60 mins by LC-MS/MS analysis. It is filed as ADME, organism-based, Sus scrofa. As to conditions: pig, in vivo. Put shortly: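 DON (1.6 mg/kg) or molar-equivalent prodrug in sterile saline with 5% ethanol and 5% Tween 80, given as 1 h iv infusion via saphenous catheter to swine (n = 1/dose). Plasma from jugular central venous catheter at predose, 5, 15, 30, 45, 60 min. DON extracted with methanol plus glutamate-d5 IS, dabsyl chloride derivatized, quantified by LC-MS/MS; AUC0–t from plasma profile.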

Data set [12] in a line: Total plasma concentration in swine at 1.6 mg/kg, iv infusion via saphenous vein after 60 mins by LC-MS/MS analysis. It is filed as ADME, organism-based, Sus scrofa. As to conditions: pig. Put shortly: as §4
The nature of data set [13]: Ratio of total drug level in swine cerebrospinal fluid to unbound plasma concentration in swine at 1.6 mg/kg, iv infusion via saphenous vein after 60 mins by LC-MS/MS analysis. It is filed as ADME, organism-based, Sus scrofa. Conditions: pig, in vivo, 1 h.
Data set [14] deals with Mus musculus. The data set can be described thus: Toxicity in EcoHIV-infected C57BL/6J mouse assessed as change in motor function at 1 mg/kg, […] starting 1 day prior to EcoHIV infection and continuing every other day till day 30 measured after 30 days post infection. It is filed as organism-based. As to conditions: in vivo, 720 h.
Data set [15] deals with Mus musculus. The data set can be described thus: Toxicity in EcoHIV-infected C57BL/6J mouse assessed as change in visual impairment at 1 mg/kg, […] starting 1 day prior to EcoHIV infection and continuing every other day till day 30 measured after 30 days post infection. It is filed as organism-based. As to conditions: in vivo, 720 h.
For data set [16], the system named is Mus musculus. Kind of data set: Effect on latency to escape to visible platform in C57BL/6J mouse EcoHIV associated neurocognitive disorder model at 1 mg/kg, […] starting 1 day prior to EcoHIV infection and continuing every other day till day 30 measured after 30 days post infection by radial arm water maze test. It is filed as organism-based. Conditions: in vivo, 720 h. The method in brief:
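Same mice, dosing and EcoHIV or sham inoculation as the maze study. After the hidden-platform radial arm water maze testing, latency to reach a visible platform in the same context was timed. This serves as a control for vision, motivation and swimming ability.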

The test system of data set [17] is Mus musculus. Kind of data set: Toxicity in EcoHIV-infected C57BL/6J mouse assessed as change in body weight at 1 mg/kg, […] starting 1 day prior to EcoHIV infection and continuing every other day till day 30 measured after 30 days post infection. In kind it is organism-based. Conditions: in vivo, 720 h.
Data set [18] concerns Plasma. The data set can be described thus: Protein binding in swine plasma at 10 uM after 30 mins by ultrafiltration method. It is filed as ADME, cell-free, Sus scrofa. Conditions: pig, 0.5 h. The method in brief:
(§5)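 Drug was spiked at 10 µM into swine plasma or swine brain homogenate and held 30 min at 37 °C. Samples were ultrafiltered (30 kDa cutoff) by centrifugation for 45 min at 37 °C, 1800g. Filtrate and unfiltered matrix were extracted and quantified by LC–MS/MS. Fraction unbound = Cu/Ct × 100.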

The test system of data set [19] is Mus musculus. The data set can be described thus: Decrease in cognitive decline in C57BL/6J mouse EcoHIV associated neurocognitive disorder model assessed as decrease in latency to escape to hidden platform at 1 mg/kg, […] starting 1 day prior to EcoHIV infection and continuing every other day till day 30 measured after 30 days post infection by radial arm water maze test. In kind it is functional, organism-based.

Data set [20] deals with Mus musculus. Kind of data set: Toxicity in EcoHIV-infected C57BL/6J mouse assessed as diarrhea at 1 mg/kg, […] starting 1 day prior to EcoHIV infection and continuing every other day till day 30 measured after 30 days post infection. In kind it is organism-based. As to conditions: in vivo, 720 h.
A short description of data set [21]: Protein binding in swine brain at 10 uM after 30 mins by ultrafiltration method. Conditions: pig, 0.5 h. It is filed as ADME, tissue-based, Sus scrofa. The method in brief:
as §5

In data set [22] the test system is Human immunodeficiency virus. Kind of data set: Increase in EcoHIV viral DNA load in infected C57BL/6J mouse spleen at 1 mg/kg, […] starting 1 day prior to EcoHIV infection and continuing every other day till day 30 measured after 30 days post infection by qPCR method. It is filed as organism-based. Conditions: in vivo, 720 h.
The subject of data set [23] is Human immunodeficiency virus. The data set can be described thus: Effect on EcoHIV viral DNA load in infected C57BL/6J mouse brain at 1 mg/kg, […] starting 1 day prior to EcoHIV infection and continuing every other day till day 30 measured after 30 days post infection by qPCR method. It is filed as organism-based. As to conditions: in vivo, 720 h.
For data set [24], the system named is Mus musculus. The data set can be described thus: Decrease in cognitive decline in C57BL/6J mouse EcoHIV associated neurocognitive disorder model assessed as decrease in number of errors across learning trial 1 to 4 and retention trial at 1 mg/kg, […] starting 1 day prior to EcoHIV infection and continuing every other day till day 30 measured after 30 days post infection by radial arm water maze test. In kind it is functional, organism-based. Put shortly:
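Male C57BL/6J mice, 5 weeks old, n = 8/group. Dosing was 1 mg/kg ip every other day, starting 1 day before ip EcoHIV (2 × 10^6 pg p24) or PBS sham, and continued through testing. From day 30 p.i., radial arm water maze: daily four 60 s learning trials, then a 60 s retention test after 30 min rest. Hidden platform arm rotated daily. Values are last-3-day averages.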

Active and inactive are the calls of the source.

In the case of `CC(C)OC(=O)[C@H](CCC(=O)C=[N+]=[N-])NC(=O)OC(OC(=O)C(C)(C)C)c1ccccc1` (some centres not stated), the Drug uptake in [1] was found to be 5.9 nmol/g. For the same molecule, the Kp uu at 1 h in data set [2] is 0.157. Besides, the half-life at 10 µM in data set [3] stood at 31 min. Besides, the “Drug uptake(free)” value in [4] is recorded as 0.53 nmol/g; in [6] it was 0.531 nmol/g. For the same molecule, the Kp at 1 h in data set [5] is 0.069; in data set [9], 1.38. Further, the figures for the Ratio in data set [7] and in [13] were 2.07 and 0.087, respectively. For the same molecule, the concentration at 1 h in [8] turned out to be 1.1 µM; in [12], 4.88 µM. Moreover, the “Cp(f)” value in data set [10] stood at 3.86 µM. The same molecule registered an AUC(0-t) in data set [11] of 5.7 µM·h.
In turn, `CC(C)OC(=O)[C@H](CCC(=O)C=[N+]=[N-])NC(=O)OC(C)(C)OC(=O)C(C)(C)C` came in with a half-life at 10 µM in data set [3] of 291 min.
Regarding `[N-]=[N+]=CC(=O)CC[C@H](N)C(=O)O` [6-DIAZO-5-OXO-L-NORLEUCINE], the Activity entry is “Non-Toxic” in [14]; “Non-Toxic” in [15]; “Non-Toxic” in [16]; “Non-Toxic” in data set [17]; “Non-Toxic” in data set [20]; “Toxic” in data set [22]. The Activity entry in data set [23] is on record as “Non-Toxic”. Also, the Drug uptake in data set [1] is listed as 5.15 nmol/g. In addition, the Kp uu at 1 h in data set [2] worked out at 0.017. In [18], this molecule had a PPB of 21%. The Drug uptake(free) in data set [4] was 0.46 to 0.531 nmol/g; in [6], 0.464 nmol/g. The Kp at 1 h in data set [5] is 0.005. The concentration at 1 h in data set [8] amounted to 0.252 µM; in data set [12] it was 41.2 µM. The result in data set [19] and in data set [24] was Active. In data set [21], this molecule yielded a PB of 91%. In addition, the “Cp(f)” value in data set [10] turned out to be 32.5 µM. In [11], the AUC(0-t) came to 29.9 µM·h.
In data set [3], `CC(C)OC(=O)[C@H](CCC(=O)C=[N+]=[N-])NC(=O)OC(OC(=O)C(C)(C)C)C(C)C` (mixture of isomers) gave a half-life at 10 µM of 35 min.
For the molecule `CC(C)OC(=O)[C@H](CCC(=O)C=[N+]=[N-])NC(=O)O[C@H](C)OC(=O)C(C)(C)C`, in [3], the half-life at 10 µM turned out to be 75 min. Besides, in data set [11], the AUC(0-t) came to 8 µM·h.
